Laboratory results published in article PMC8851455 (ACS Omega, 2022).
Where two headings read alike, the source gives them in different places.

How the values were obtained:
S. typhimurium = details: at 12.1 to 147.8 nmol/plate; cited from earlier work
[1] = system: S. typhimurium tester strains (TA98, TA100, and TA102); experiment: Ames test, overall over three strains; type: cell-based, Salmonella typhimurium; details: 5 × 10^–5 to 50 pmol/plate, with or without S9
MCF-7 cells [2] = details: at 0.001–1 μM when tested from 0.001 to 50 μM; cited from earlier work
chicken fetal liver = experiment: TBARs level; type: in vivo; details: higher dose (0.5 mM: 450–500 μg/kg)
S. typhimurium TA98 = experiment: Ames test, strain TA98; type: cell-based, Salmonella typhimurium
S. typhimurium TA100 = experiment: Ames test, strain TA100; type: cell-based, Salmonella typhimurium
chicken embryo = experiment: Chicken embryonic assay; type: in vivo; details: egg injection, day 18
MCF-7 cells [3] = experiment: MCF-7 cell proliferation assay; type: cell-based, human
In short: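 MCF-7 cells exposed to test compound or E2 at six concentrations from 10–12 to 10–7 M in EA-free medium. Proliferation read as MTT product absorbance at 570 nm. Three independent trials, each in triplicate. % RME2 = 100 × (OD test − OD VC)/(max OD E2 − OD VC). EC50 from curve fitting. EEF = EC50 of E2/EC50 of sample. One-way ANOVA with Dunnett's test versus E2 at each concentration.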

[4] = TA102 +S9, 5 × 10^–2 pmol/plate
[5] = TA102 +S9, 5 × 10^–3 pmol/plate
[6] = TA102 +S9, 5 × 10^–4 pmol/plate
[7] = TA102 +S9, 5 × 10^–5 pmol/plate
[8] = TA102 -S9, 5 × 10^–3 pmol/plate
[9] = TA102 -S9, 5 × 10^–4 pmol/plate
[10] = TA102 -S9, 5 × 10^–5 pmol/plate
[11] = TA100 +S9, 5 × 10^–2 pmol/plate
[12] = TA100 +S9, 5 × 10^–3 pmol/plate
[13] = TA100 +S9, 5 × 10^–4 pmol/plate
[14] = TA100 +S9, 5 × 10^–5 pmol/plate
[15] = TA100 -S9, 5 × 10^–2 pmol/plate
[16] = TA100 -S9, 5 × 10^–3 pmol/plate
[17] = TA100 -S9, 5 × 10^–4 pmol/plate
[18] = TA100 -S9, 5 × 10^–5 pmol/plate
[19] = higher dose (0.5 mM: 450–500 μg/kg; E2 0.1 mM: 91 μg/kg)
[20] = lower dose (0.05 mM: 45–50 μg/kg; E2 0.01 mM: 9.1 μg/kg)

## O=c1c(O)c(-c2ccc(O)c(O)c2)oc2cc(O)cc(O)c12 [quercetin]
S. typhimurium
  mutagenicity in TA98, TA100, and TA102: showed mutagenicity
[1]
  Ames test outcome (signs of mutagenicity): signs of mutagenicity
MCF-7 cells [2]
  cell proliferation in the MCF-7 cells: < 120%
Chicken fetal liver
  TBARs value: 62.48 nmol/g
S. typhimurium TA98; TA98 +S9, 0.5 pmol/plate
  MI: 1.1
  number of revertants/plate (M ± SD): 25 ± 13 revertants/plate
S. typhimurium TA98; TA98 +S9, 5 pmol/plate
  MI: 0.8
  number of revertants/plate (M ± SD): 19 ± 10 revertants/plate
S. typhimurium TA98; TA98 +S9, 50 pmol/plate
  MI: 0.8
  number of revertants/plate (M ± SD): 18 ± 13 revertants/plate
S. typhimurium TA98; TA98 +S9, 5 × 10^–2 pmol/plate
  MI: 1.0
  number of revertants/plate (M ± SD): 23 ± 17 revertants/plate
S. typhimurium TA98; TA98 +S9, 5 × 10^–3 pmol/plate
  MI: 1.2
  number of revertants/plate (M ± SD): 27 ± 16 revertants/plate
S. typhimurium TA98; TA98 +S9, 5 × 10^–4 pmol/plate
  MI: 0.8
  number of revertants/plate (M ± SD): 18 ± 13 revertants/plate
S. typhimurium TA98; TA98 +S9, 5 × 10^–5 pmol/plate
  MI: 0.7
  number of revertants/plate (M ± SD): 17 ± 8 revertants/plate
S. typhimurium TA98; TA98 -S9, 0.5 pmol/plate
  MI: 1.3
  number of revertants/plate (M ± SD): 28 ± 1 revertants/plate
S. typhimurium TA98; TA98 -S9, 5 pmol/plate
  MI: 1.2
  number of revertants/plate (M ± SD): 27 ± 11 revertants/plate
S. typhimurium TA98; TA98 -S9, 50 pmol/plate
  MI: 1.3
  number of revertants/plate (M ± SD): 30 ± 2 revertants/plate
S. typhimurium TA98; TA98 -S9, 5 × 10^–2 pmol/plate
  MI: 0.8
  number of revertants/plate (M ± SD): 19 ± 6 revertants/plate
S. typhimurium TA98; TA98 -S9, 5 × 10^–3 pmol/plate
  MI: 1.4
  number of revertants/plate (M ± SD): 31 ± 6 revertants/plate
S. typhimurium TA98; TA98 -S9, 5 × 10^–4 pmol/plate
  MI: 1.2
  number of revertants/plate (M ± SD): 27 ± 3 revertants/plate
S. typhimurium TA98; TA98 -S9, 5 × 10^–5 pmol/plate
  MI: 1.1
  number of revertants/plate (M ± SD): 25 ± 2 revertants/plate
S. typhimurium TA102; TA102 +S9, 0.5 pmol/plate
  MI: 1.1
  number of revertants/plate (M ± SD): 326 ± 19 revertants/plate
S. typhimurium TA102; TA102 +S9, 5 pmol/plate
  MI: 0.9
  number of revertants/plate (M ± SD): 279 ± 21 revertants/plate
S. typhimurium TA102; TA102 +S9, 50 pmol/plate
  MI: 1.0
  number of revertants/plate (M ± SD): 310 ± 31 revertants/plate
S. typhimurium TA102; [4]
  MI: 1.1
  number of revertants/plate (M ± SD): 337 ± 7 revertants/plate
S. typhimurium TA102; [5]
  MI: 1.2
  number of revertants/plate (M ± SD): 369 ± 13 revertants/plate
S. typhimurium TA102; [6]
  MI: 1.0
  number of revertants/plate (M ± SD): 312 ± 16 revertants/plate
S. typhimurium TA102; [7]
  MI: 0.9
  number of revertants/plate (M ± SD): 291 ± 11 revertants/plate
S. typhimurium TA102; TA102 -S9, 0.5 pmol/plate
  MI: 1.0
  number of revertants/plate (M ± SD): 267 ± 23 revertants/plate
S. typhimurium TA102; TA102 -S9, 5 pmol/plate
  MI: 1.2
  number of revertants/plate (M ± SD): 312 ± 13 revertants/plate
S. typhimurium TA102; TA102 -S9, 50 pmol/plate
  MI: 1.4
  number of revertants/plate (M ± SD): 347 ± 10 revertants/plate
S. typhimurium TA102; [8]
  MI: 1.3
  number of revertants/plate (M ± SD): 325 ± 10 revertants/plate
S. typhimurium TA102; [9]
  MI: 1.2
  number of revertants/plate (M ± SD): 301 ± 16 revertants/plate
S. typhimurium TA102; [10]
  MI: 1.1
  number of revertants/plate (M ± SD): 284 ± 15 revertants/plate
S. typhimurium TA100; TA100 +S9, 0.5 pmol/plate
  MI: 1.2
  number of revertants/plate (M ± SD): 398 ± 8 revertants/plate
S. typhimurium TA100; TA100 +S9, 5 pmol/plate
  MI: 1.2
  number of revertants/plate (M ± SD): 386 ± 12 revertants/plate
S. typhimurium TA100; TA100 +S9, 50 pmol/plate
  MI: 1.1
  number of revertants/plate (M ± SD): 369 ± 12 revertants/plate
S. typhimurium TA100; [11]
  MI: 1.1
  number of revertants/plate (M ± SD): 366 ± 14 revertants/plate
S. typhimurium TA100; [12]
  MI: 1.1
  number of revertants/plate (M ± SD): 367 ± 5 revertants/plate
S. typhimurium TA100; [13]
  MI: 1.1
  number of revertants/plate (M ± SD): 349 ± 8 revertants/plate
S. typhimurium TA100; [14]
  MI: 1.1
  number of revertants/plate (M ± SD): 358 ± 14 revertants/plate
S. typhimurium TA100; TA100 -S9, 0.5 pmol/plate
  MI: 1.0
  number of revertants/plate (M ± SD): 105 ± 11 revertants/plate
S. typhimurium TA100; TA100 -S9, 5 pmol/plate
  MI: 1.0
  number of revertants/plate (M ± SD): 104 ± 8 revertants/plate
S. typhimurium TA100; TA100 -S9, 50 pmol/plate
  MI: 0.9
  number of revertants/plate (M ± SD): 88 ± 8 revertants/plate
S. typhimurium TA100; [15]
  MI: 1.1
  number of revertants/plate (M ± SD): 113 ± 6 revertants/plate
S. typhimurium TA100; [16]
  MI: 1.0
  number of revertants/plate (M ± SD): 103 ± 7 revertants/plate
S. typhimurium TA100; [17]
  MI: 1.0
  number of revertants/plate (M ± SD): 98 ± 7 revertants/plate
S. typhimurium TA100; [18]
  MI: 1.0
  number of revertants/plate (M ± SD): 97 ± 4 revertants/plate
Chicken embryo; [19]
  LSI (liver somatic index): 1.85 ± 0.21%
  REEW (ratio of embryo to egg weight): 0.43 ± 0.057
  mortality rate: 12.5%
  number of dead chicken embryo: 1
  weights: embryo: 24.06 ± 2.35 g
  weights: heart: 0.21 ± 0.05 g
  weights: liver: 0.44 ± 0.01 g
Chicken embryo; [20]
  LSI (liver somatic index): 2.52 ± 0.34%
  REEW (ratio of embryo to egg weight): 0.41 ± 0.035
  malformation rate: 0.0%
  mortality rate: 25.0%
  number of dead chicken embryo: 2
  number of malformation chicken embryo: 0
  weights: embryo: 22.11 ± 2.26 g
  weights: heart: 0.20 ± 0.02 g
  weights: liver: 0.56 ± 0.13 g
MCF-7 cells [3]; all test concentrations except 10^–11 M, VC + 3 SD = 18%
  % RME2, no detectable EA: < 18%
MCF-7 cells [3]; highest % RME2 (relative maximum % E2) in test range 10^–12–10^–7 M
  max % RME2: 22%
